The test system of the assay is OVCAR-4. Put plainly: Cytotoxicity against human OVCAR4 cells assessed as cell growth at 10 uM after 48 hrs by SRB assay relative to control. The following applies: OVCAR-4, 48 h, read-out: Activity. It is filed as functional. In a few lines:
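This was the NCI primary screen, with compound added once at 10⁻⁵ M and cultures incubated for 48 h. The endpoint was sulforhodamine B protein staining. Results are expressed as percent growth of treated cells relative to untreated control cells.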

Growth data for 1 compound are collected here from ChEMBL document CHEMBL2412956, “Synthesis and biological activity evaluation of 5-pyrazoline substituted 4-thiazolidinones” (Eur J Med Chem, 2013).

As for `COc1ccc(C2CC(c3ccc4ccccc4c3)=NN2C2SC(=O)N(CN3CCOCC3)C2=O)cc1` (stereo unspecified), the growth at 10 µM stood at 67.5%.
